Results from ChEMBL document CHEMBL3826896, “Synthesis of lignan conjugates via cyclopropanation: Antimicrobial and antioxidant studies” (Bioorg Med Chem Lett, 2016).
Values after ≈ are worked out from the molar mass of the structure shown.

system: not listed separately; experiment: Antioxidant activity assessed as DPPH radical scavenging activity at 100 ug/ml after 20 mins by spectrophotometry relative to control; format: physicochemical; settings: not given
How it was run: (§1)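 Radical scavenging measured in vitro by DPPH and by hydroxyl radical scavenging assays. Each run in triplicate at five concentrations, reported as mean ± SD of three replicates.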

Activity [%] | SMILES
21.65 | CCOC(=O)[C@@H]1CC(=O)c2sccc2[C@H]1c1ccccc1OC
20.76 | CCOC(=O)[C@@H]1CC(=O)c2sccc2[C@H]1c1ccc(OC)cc1OC
31.54 | CCOC(=O)[C@@H]1CC(=O)c2sccc2[C@H]1c1cc(OC)cc(OC)c1
26.22 | CCOC(=O)[C@@H]1CC(=O)c2sccc2[C@H]1c1ccc(OC)cc1

system: not listed separately; experiment: Antioxidant activity assessed as DPPH radical scavenging activity at 80 ug/ml after 20 mins by spectrophotometry relative to control; format: physicochemical; settings: not given; how it was run: as §1

Activity [%] | SMILES
19.65 | CCOC(=O)[C@@H]1CC(=O)c2sccc2[C@H]1c1ccccc1OC
18.64 | CCOC(=O)[C@@H]1CC(=O)c2sccc2[C@H]1c1ccc(OC)cc1OC
27.43 | CCOC(=O)[C@@H]1CC(=O)c2sccc2[C@H]1c1cc(OC)cc(OC)c1
23.92 | CCOC(=O)[C@@H]1CC(=O)c2sccc2[C@H]1c1ccc(OC)cc1

system: Streptococcus pyogenes; experiment: Antimicrobial activity against Streptococcus pyogenes after 24 hrs by broth dilution method; format: functional; settings: not given
How it was run: (§2)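 MIC by broth dilution in triplicate, reported as mean ± SD. Panel: bacteria S. aureus, S. pyogenes, E. coli; fungi C. neoformans, A. niger, A. flavus. Ciprofloxacin served as positive control for bacteria and nystatin for fungi. DMSO was the solvent and solvent control.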

MIC [µg/mL] | SMILES
50 (≈ 151 µM) | CCOC(=O)[C@@H]1CC(=O)c2sccc2[C@H]1c1ccccc1OC
50 (≈ 139 µM) | CCOC(=O)[C@@H]1CC(=O)c2sccc2[C@H]1c1ccc(OC)cc1OC
25 (≈ 69.4 µM) | CCOC(=O)[C@@H]1CC(=O)c2sccc2[C@H]1c1cc(OC)cc(OC)c1
25 (≈ 75.7 µM) | CCOC(=O)[C@@H]1CC(=O)c2sccc2[C@H]1c1ccc(OC)cc1

system: Aspergillus flavus; experiment: Antimicrobial activity against Aspergillus flavus after 72 hrs by broth dilution method; format: functional; settings: not given; how it was run: as §2

MIC [µg/mL] | SMILES
50 (≈ 151 µM) | CCOC(=O)[C@@H]1CC(=O)c2sccc2[C@H]1c1ccccc1OC
75 (≈ 208 µM) | CCOC(=O)[C@@H]1CC(=O)c2sccc2[C@H]1c1ccc(OC)cc1OC
25 (≈ 69.4 µM) | CCOC(=O)[C@@H]1CC(=O)c2sccc2[C@H]1c1cc(OC)cc(OC)c1
50 (≈ 151 µM) | CCOC(=O)[C@@H]1CC(=O)c2sccc2[C@H]1c1ccc(OC)cc1

system: not listed separately; experiment: Antioxidant activity assessed as hydroxyl radical scavenging activity at 40 ug/ml after 60 mins relative to control; format: physicochemical; settings: 1 h; how it was run: as §1

Activity [%] | SMILES
15.98 | CCOC(=O)[C@@H]1CC(=O)c2sccc2[C@H]1c1ccccc1OC
12.76 | CCOC(=O)[C@@H]1CC(=O)c2sccc2[C@H]1c1ccc(OC)cc1OC
20.65 | CCOC(=O)[C@@H]1CC(=O)c2sccc2[C@H]1c1cc(OC)cc(OC)c1
17.98 | CCOC(=O)[C@@H]1CC(=O)c2sccc2[C@H]1c1ccc(OC)cc1

system: Staphylococcus aureus; experiment: Antimicrobial activity against Staphylococcus aureus after 24 hrs by broth dilution method; format: functional; settings: not given; how it was run: as §2

MIC [µg/mL] | SMILES
25 (≈ 75.7 µM) | CCOC(=O)[C@@H]1CC(=O)c2sccc2[C@H]1c1ccccc1OC
50 (≈ 139 µM) | CCOC(=O)[C@@H]1CC(=O)c2sccc2[C@H]1c1ccc(OC)cc1OC
12.5 (≈ 34.7 µM) | CCOC(=O)[C@@H]1CC(=O)c2sccc2[C@H]1c1cc(OC)cc(OC)c1
50 (≈ 151 µM) | CCOC(=O)[C@@H]1CC(=O)c2sccc2[C@H]1c1ccc(OC)cc1

system: Aspergillus niger; experiment: Antimicrobial activity against Aspergillus niger after 72 hrs by broth dilution method; format: functional; settings: not given; how it was run: as §2

MIC [µg/mL] | SMILES
25 (≈ 75.7 µM) | CCOC(=O)[C@@H]1CC(=O)c2sccc2[C@H]1c1ccccc1OC
100 (≈ 277 µM) | CCOC(=O)[C@@H]1CC(=O)c2sccc2[C@H]1c1ccc(OC)cc1OC
25 (≈ 69.4 µM) | CCOC(=O)[C@@H]1CC(=O)c2sccc2[C@H]1c1cc(OC)cc(OC)c1
25 (≈ 75.7 µM) | CCOC(=O)[C@@H]1CC(=O)c2sccc2[C@H]1c1ccc(OC)cc1

system: not listed separately; experiment: Antioxidant activity assessed as hydroxyl radical scavenging activity at 80 ug/ml after 60 mins relative to control; format: physicochemical; settings: 1 h; how it was run: as §1

Activity [%] | SMILES
29.77 | CCOC(=O)[C@@H]1CC(=O)c2sccc2[C@H]1c1ccccc1OC
23.87 | CCOC(=O)[C@@H]1CC(=O)c2sccc2[C@H]1c1ccc(OC)cc1OC
36.32 | CCOC(=O)[C@@H]1CC(=O)c2sccc2[C@H]1c1cc(OC)cc(OC)c1
30.98 | CCOC(=O)[C@@H]1CC(=O)c2sccc2[C@H]1c1ccc(OC)cc1

system: not listed separately; experiment: Antioxidant activity assessed as hydroxyl radical scavenging activity at 100 ug/ml after 60 mins relative to control; format: physicochemical; settings: 1 h; how it was run: as §1

Activity [%] | SMILES
31.56 | CCOC(=O)[C@@H]1CC(=O)c2sccc2[C@H]1c1ccccc1OC
26.82 | CCOC(=O)[C@@H]1CC(=O)c2sccc2[C@H]1c1ccc(OC)cc1OC
41.5 | CCOC(=O)[C@@H]1CC(=O)c2sccc2[C@H]1c1cc(OC)cc(OC)c1
34.09 | CCOC(=O)[C@@H]1CC(=O)c2sccc2[C@H]1c1ccc(OC)cc1

system: not listed separately; experiment: Antioxidant activity assessed as DPPH radical scavenging activity at 20 ug/ml after 20 mins by spectrophotometry relative to control; format: physicochemical; settings: not given; how it was run: as §1

Activity [%] | SMILES
10.76 | CCOC(=O)[C@@H]1CC(=O)c2sccc2[C@H]1c1ccccc1OC
9.76 | CCOC(=O)[C@@H]1CC(=O)c2sccc2[C@H]1c1ccc(OC)cc1OC
18.56 | CCOC(=O)[C@@H]1CC(=O)c2sccc2[C@H]1c1cc(OC)cc(OC)c1
15.02 | CCOC(=O)[C@@H]1CC(=O)c2sccc2[C@H]1c1ccc(OC)cc1

system: not listed separately; experiment: Antioxidant activity assessed as DPPH radical scavenging activity at 60 ug/ml after 20 mins by spectrophotometry relative to control; format: physicochemical; settings: not given; how it was run: as §1

Activity [%] | SMILES
17.76 | CCOC(=O)[C@@H]1CC(=O)c2sccc2[C@H]1c1ccccc1OC
14.98 | CCOC(=O)[C@@H]1CC(=O)c2sccc2[C@H]1c1ccc(OC)cc1OC
24.76 | CCOC(=O)[C@@H]1CC(=O)c2sccc2[C@H]1c1cc(OC)cc(OC)c1
20.31 | CCOC(=O)[C@@H]1CC(=O)c2sccc2[C@H]1c1ccc(OC)cc1

system: Escherichia coli; experiment: Antimicrobial activity against Escherichia coli after 24 hrs by broth dilution method; format: functional; settings: not given; how it was run: as §2

MIC [µg/mL] | SMILES
50 (≈ 151 µM) | CCOC(=O)[C@@H]1CC(=O)c2sccc2[C@H]1c1ccccc1OC
75 (≈ 208 µM) | CCOC(=O)[C@@H]1CC(=O)c2sccc2[C@H]1c1ccc(OC)cc1OC
12.5 (≈ 34.7 µM) | CCOC(=O)[C@@H]1CC(=O)c2sccc2[C@H]1c1cc(OC)cc(OC)c1
50 (≈ 151 µM) | CCOC(=O)[C@@H]1CC(=O)c2sccc2[C@H]1c1ccc(OC)cc1

system: not listed separately; experiment: Antioxidant activity assessed as hydroxyl radical scavenging activity at 60 ug/ml after 60 mins relative to control; format: physicochemical; settings: 1 h; how it was run: as §1

Activity [%] | SMILES
22.76 | CCOC(=O)[C@@H]1CC(=O)c2sccc2[C@H]1c1ccccc1OC
19.87 | CCOC(=O)[C@@H]1CC(=O)c2sccc2[C@H]1c1ccc(OC)cc1OC
29.65 | CCOC(=O)[C@@H]1CC(=O)c2sccc2[C@H]1c1cc(OC)cc(OC)c1
24.76 | CCOC(=O)[C@@H]1CC(=O)c2sccc2[C@H]1c1ccc(OC)cc1

system: not listed separately; experiment: Antioxidant activity assessed as hydroxyl radical scavenging activity at 20 ug/ml after 60 mins relative to control; format: physicochemical; settings: 1 h; how it was run: as §1

Activity [%] | SMILES
11.87 | CCOC(=O)[C@@H]1CC(=O)c2sccc2[C@H]1c1ccccc1OC
10.05 | CCOC(=O)[C@@H]1CC(=O)c2sccc2[C@H]1c1ccc(OC)cc1OC
16.76 | CCOC(=O)[C@@H]1CC(=O)c2sccc2[C@H]1c1cc(OC)cc(OC)c1
13.03 | CCOC(=O)[C@@H]1CC(=O)c2sccc2[C@H]1c1ccc(OC)cc1

system: Cryptococcus neoformans; experiment: Antimicrobial activity against Cryptococcus neoformans after 72 hrs by broth dilution method; format: functional; settings: not given; how it was run: as §2

MIC [µg/mL] | SMILES
25 (≈ 75.7 µM) | CCOC(=O)[C@@H]1CC(=O)c2sccc2[C@H]1c1ccccc1OC
50 (≈ 139 µM) | CCOC(=O)[C@@H]1CC(=O)c2sccc2[C@H]1c1ccc(OC)cc1OC
12.5 (≈ 34.7 µM) | CCOC(=O)[C@@H]1CC(=O)c2sccc2[C@H]1c1cc(OC)cc(OC)c1
50 (≈ 151 µM) | CCOC(=O)[C@@H]1CC(=O)c2sccc2[C@H]1c1ccc(OC)cc1

system: not listed separately; experiment: Antioxidant activity assessed as DPPH radical scavenging activity at 40 ug/ml after 20 mins by spectrophotometry relative to control; format: physicochemical; settings: not given; how it was run: as §1

Activity [%] | SMILES
13.54 | CCOC(=O)[C@@H]1CC(=O)c2sccc2[C@H]1c1ccccc1OC
11.76 | CCOC(=O)[C@@H]1CC(=O)c2sccc2[C@H]1c1ccc(OC)cc1OC
19.97 | CCOC(=O)[C@@H]1CC(=O)c2sccc2[C@H]1c1cc(OC)cc(OC)c1
16.71 | CCOC(=O)[C@@H]1CC(=O)c2sccc2[C@H]1c1ccc(OC)cc1
